Tests used:
Mus musculus [1] = test: Anticonvulsant activity in mouse assessed as protection against maximal electroshock-induced seizure at 1.5 mmol/kg, ip administered 30 min prior to maximal electroshock-challenge measured after 60 mins relative to control; format: functional
[2] = Toxicity in ip dose mouse assessed as mortality; format: organism-based; conditions: in vivo
Outline: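 In mice, LD50 is the dose causing 50% mortality. ED50 is the dose protecting 50% of mice against pentylenetetrazole-induced seizures. Therapeutic index = LD50/ED50.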

[3] = Neurotoxicity in ip dosed mouse assessed as impaired motor coordination administered 30 mins prior to test by chimney test; format: toxicity, organism-based; conditions: in vivo
Outline: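 Mice, Chimney test. TD50 is the dose that produces minimal neurological toxicity (impaired motor coordination) in 50% of animals, estimated from testing at several doses.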

Mus musculus [4] = test: Anticonvulsant activity in ip dosed mouse assessed as protection against pentylenetetrazol-induced seizure administered 30 min prior to pentylenetetrazol-challenge measured after 60 mins; format: functional
Outline: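 Mice received several doses for quantification. ED50 taken as the dose protecting 50% of mice against pentylenetetrazol-induced seizures.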

Mus musculus [5] = test: Anticonvulsant activity in mouse assessed as protection against picrotoxin-induced seizure at 1.5 mmol/kg, ip administered 30 min prior to picrotoxin-challenge measured after 60 mins relative to control; format: functional
Mus musculus [6] = test: Anticonvulsant activity in mouse assessed as protection against strychnine-induced seizure at 1.5 mmol/kg, ip administered 30 min prior to strychnine-challenge measured after 60 mins relative to control; format: functional
Mus musculus [7] = test: Anticonvulsant activity in mouse assessed as protection against pentylenetetrazol-induced seizure at 1.5 mmol/kg, ip administered 30 min prior to pentylenetetrazol-challenge measured after 60 mins relative to control; format: functional

CCCC(CCC)C(=O)[O-].[Na+] [VALPROATE SODIUM]
Activity (Mus musculus [1]): 100%
LD50 [2]: 3000 µmol/kg
TD50 at 0.5 h [3]: 2700 µmol/kg
ED50 (Mus musculus [4]): 1500 µmol/kg
Activity (Mus musculus [5]): 100%
Activity (Mus musculus [6]): 100%
Activity (Mus musculus [7]): 100%

— ChEMBL document CHEMBL1955778, “Design and synthesis of novel 7-aminoquinazoline derivatives: antitumor and anticonvulsant activities” (Bioorg Med Chem Lett, 2012)
